Columns and labels:
[1] = molecular target: T1, Protein deacetylase HDAC6 (Homo sapiens, UniProt Q9UBN7); assay: Inhibition of full length N-terminal GST-tagged human recombinant HDAC6 (1 to 1215 residues) expressed in Baculovirus infected Sf9 cells using Ac-Leu-Gly-Lys (Ac)-AMC as substrate pretreated for 5 mins followed by substrate addition and measured after 30 mins
T1 sequence (Q9UBN7 whole entry): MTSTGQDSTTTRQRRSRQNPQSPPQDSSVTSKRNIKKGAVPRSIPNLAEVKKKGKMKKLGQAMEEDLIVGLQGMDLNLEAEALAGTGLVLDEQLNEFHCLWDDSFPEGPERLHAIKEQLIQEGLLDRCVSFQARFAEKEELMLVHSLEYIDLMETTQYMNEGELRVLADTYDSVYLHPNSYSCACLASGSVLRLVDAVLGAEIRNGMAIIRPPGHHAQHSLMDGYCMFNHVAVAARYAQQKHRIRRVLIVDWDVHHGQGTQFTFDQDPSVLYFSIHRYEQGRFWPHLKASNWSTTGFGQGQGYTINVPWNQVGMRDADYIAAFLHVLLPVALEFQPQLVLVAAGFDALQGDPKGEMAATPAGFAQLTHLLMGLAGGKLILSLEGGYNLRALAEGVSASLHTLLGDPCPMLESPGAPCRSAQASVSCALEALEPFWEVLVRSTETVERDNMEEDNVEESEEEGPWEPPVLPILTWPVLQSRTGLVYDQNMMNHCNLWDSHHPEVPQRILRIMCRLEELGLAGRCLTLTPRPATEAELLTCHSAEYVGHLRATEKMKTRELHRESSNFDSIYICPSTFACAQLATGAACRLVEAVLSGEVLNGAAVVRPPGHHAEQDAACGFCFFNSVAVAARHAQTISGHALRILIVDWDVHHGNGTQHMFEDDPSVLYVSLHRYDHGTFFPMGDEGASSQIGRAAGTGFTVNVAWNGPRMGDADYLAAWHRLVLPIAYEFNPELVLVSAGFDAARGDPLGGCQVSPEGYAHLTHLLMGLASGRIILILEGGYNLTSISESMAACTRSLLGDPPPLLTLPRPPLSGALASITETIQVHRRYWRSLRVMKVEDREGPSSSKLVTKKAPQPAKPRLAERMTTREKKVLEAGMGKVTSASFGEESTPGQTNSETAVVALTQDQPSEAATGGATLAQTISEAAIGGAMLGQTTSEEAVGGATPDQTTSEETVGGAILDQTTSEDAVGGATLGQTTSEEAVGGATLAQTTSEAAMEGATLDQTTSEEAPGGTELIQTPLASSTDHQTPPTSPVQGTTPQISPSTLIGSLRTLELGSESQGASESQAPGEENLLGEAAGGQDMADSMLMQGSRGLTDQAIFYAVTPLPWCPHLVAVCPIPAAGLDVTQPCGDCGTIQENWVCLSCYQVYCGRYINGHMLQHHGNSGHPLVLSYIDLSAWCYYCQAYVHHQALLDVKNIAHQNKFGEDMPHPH
Outline: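 HDAC6 at 15 ng/well in Tris buffer pH 8.0 with MgCl2, BSA, NaCl and KCl. Ten 3-fold dilutions preincubated 5 min at room temperature, then 10 μM Ac-Leu-Gly-Lys(Ac)-AMC for 30 min at 37 °C. IC50 by normalized dose–response nonlinear fit; performed at least three times.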

Histone deacetylase 8 = molecular target: T2, Histone deacetylase 8 (Homo sapiens, UniProt Q9BY41); assay: Inhibition of full length C-terminal his-tagged human recombinant HDAC8 ([…]) expressed in baculovirus in Sf9 insect cells using Ac-Leu-Gly-Lys (Tfa)-AMC as substrate pretreated for 5 mins followed by substrate addition and measured after 30 mins
T2 sequence (Q9BY41 whole entry): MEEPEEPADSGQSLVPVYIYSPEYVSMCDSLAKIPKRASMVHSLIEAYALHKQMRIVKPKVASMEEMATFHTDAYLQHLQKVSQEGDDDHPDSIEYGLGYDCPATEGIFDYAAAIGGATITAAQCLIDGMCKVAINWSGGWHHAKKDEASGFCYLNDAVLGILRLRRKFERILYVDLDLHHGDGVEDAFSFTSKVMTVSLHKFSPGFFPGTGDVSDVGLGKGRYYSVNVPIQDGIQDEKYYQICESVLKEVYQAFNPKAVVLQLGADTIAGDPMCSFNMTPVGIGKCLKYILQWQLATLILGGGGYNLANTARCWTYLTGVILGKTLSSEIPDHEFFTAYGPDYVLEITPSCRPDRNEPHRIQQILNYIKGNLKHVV

[2] = Antiproliferative activity against human YCC-11 cells assessed as inhibition of cell viability; format: functional, cell-based
Histone deacetylase 1 = Histone deacetylase 1 (Homo sapiens, UniProt Q13547); assay: Inhibition of full length recombinant human HDAC1 (1 to 482 residues) expressed in Baculovirus system using Ac-Leu-Gly-Lys (Ac)-AMC as substrate pretreated for 5 mins followed by substrate addition and measured after 30 mins
[3] = Antiproliferative activity against human YCC3/7 cells assessed as inhibition of cell viability; format: functional, cell-based
HCT-116 = assay: Antiproliferative activity against human HCT-116 cells assessed as inhibition of cell viability measured for 48 hrs by microplate reader based MTT assay; format: functional; conditions: HCT-116, 48 h
Outline: (§1)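 Cells grown in RPMI-1640 with 10% FBS and seeded at 5000 cells/well. After overnight attachment, compound was added in medium with 0.1% DMSO for 48 h at 37 °C. Read-out was MTT for HCT-116, B16-F10 and A549, and CCK-8 for Jurkat (0.5 mg/mL, 4 h), with absorbance at 570 nm. IC50 from nonlinear regression; at least three independent experiments.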

Jurkat = assay: Antiproliferative activity against human Jurkat cells assessed as inhibition of cell viability measured for 48 hrs by microplate reader based CCK-8 assay; format: functional
A549 = assay: Antiproliferative activity against human A549 cells assessed as inhibition of cell viability measured for 48 hrs by microplate reader based CCK-8 assay; format: functional; conditions: A549, 48 h
B16-F10 = assay: Antiproliferative activity against mouse B16-F10 cells assessed as inhibition of cell viability measured for 48 hrs by microplate reader based MTT assay; format: functional; conditions: B16-F10, 48 h; outline: as §1
Histone deacetylase 3 = Histone deacetylase 3 (Homo sapiens, UniProt O15379); assay: Inhibition of recombinant HDAC3 (unknown origin) using Ac-Leu-Gly-Lys (Ac)-AMC as substrate pretreated for 5 mins followed by substrate addition and measured after 30 mins
[4] = molecular target: T3, Protein deacetylase HDAC6 (Homo sapiens) (UniProt Q9UBN7); assay: Inhibition of recombinant HDAC6 (unknown origin) at 1 uM relative to control
T3 sequence (whole entry): T1 sequence (Q9UBN7 whole entry)
Outline: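 Single-point test at 1 μM against recombinant HDAC6 (15 ng/well) in 25 mM Tris pH 8.0, 1 mM MgCl₂, 0.1 mg/mL BSA, 137 mM NaCl, 2.7 mM KCl. Compound preincubated 5 min at room temperature, then Ac-Leu-Gly-Lys(Ac)-AMC 10 μM, 30 min at 37 °C. Trypsin/TSA developer 30 min. Fluorescence read at ex 350−360/em 450−460 nm.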

Tubulin (Sus scrofa) = Tubulin (Sus scrofa) (UniProt P02554+P02550); assay: Inhibition of pig brain tubulin polymerization at 10 uM measured after 20 mins by spectrometric method relative to control
Outline: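 Pig brain tubulin was purified by three assembly/disassembly cycles and then phosphocellulose chromatography. Compound at 10 μM in PEM buffer with 1 mM GTP and 5% glycerol at 37 °C. Polymerization followed at 340 nm; inhibition taken at 20 min versus vehicle control.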

Histone deacetylase 7 = molecular target: T4, Histone deacetylase 7 (Homo sapiens, UniProt Q8WUI4); assay: Inhibition of full length N-terminal GST-tagged human recombinant HDAC7 (501 to 952 residues) expressed in Baculovirus system using Ac-Leu-Gly-Lys (Ac)-AMC as substrate pretreated for 5 mins followed by substrate addition and measured after 30 mins
T4 sequence (Q8WUI4 whole entry): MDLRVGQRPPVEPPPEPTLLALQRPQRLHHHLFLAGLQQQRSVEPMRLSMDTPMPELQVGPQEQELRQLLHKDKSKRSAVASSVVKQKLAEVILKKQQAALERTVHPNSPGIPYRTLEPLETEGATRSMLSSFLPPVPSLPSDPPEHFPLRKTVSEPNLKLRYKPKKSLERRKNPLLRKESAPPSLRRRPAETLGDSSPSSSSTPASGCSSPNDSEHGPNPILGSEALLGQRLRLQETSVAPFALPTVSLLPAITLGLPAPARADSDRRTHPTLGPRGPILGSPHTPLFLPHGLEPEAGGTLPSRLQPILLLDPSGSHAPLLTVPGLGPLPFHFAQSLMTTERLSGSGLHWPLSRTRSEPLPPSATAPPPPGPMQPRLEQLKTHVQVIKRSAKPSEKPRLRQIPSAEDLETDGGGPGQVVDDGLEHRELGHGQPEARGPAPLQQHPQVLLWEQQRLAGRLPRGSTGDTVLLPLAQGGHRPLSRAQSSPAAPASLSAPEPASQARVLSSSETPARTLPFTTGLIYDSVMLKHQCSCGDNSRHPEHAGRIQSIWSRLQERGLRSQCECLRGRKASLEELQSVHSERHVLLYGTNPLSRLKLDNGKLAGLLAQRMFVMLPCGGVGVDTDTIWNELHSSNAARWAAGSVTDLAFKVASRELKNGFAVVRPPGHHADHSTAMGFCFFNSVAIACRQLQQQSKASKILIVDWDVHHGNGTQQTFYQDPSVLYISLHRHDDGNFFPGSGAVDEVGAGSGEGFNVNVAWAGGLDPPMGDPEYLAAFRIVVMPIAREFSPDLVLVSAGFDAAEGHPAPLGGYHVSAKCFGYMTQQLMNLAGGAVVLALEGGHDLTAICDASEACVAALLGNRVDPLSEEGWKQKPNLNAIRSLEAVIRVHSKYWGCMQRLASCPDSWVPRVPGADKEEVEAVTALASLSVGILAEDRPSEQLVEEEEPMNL

Sequence of Histone deacetylase 1 (Q13547 whole entry, the tested form may be a part): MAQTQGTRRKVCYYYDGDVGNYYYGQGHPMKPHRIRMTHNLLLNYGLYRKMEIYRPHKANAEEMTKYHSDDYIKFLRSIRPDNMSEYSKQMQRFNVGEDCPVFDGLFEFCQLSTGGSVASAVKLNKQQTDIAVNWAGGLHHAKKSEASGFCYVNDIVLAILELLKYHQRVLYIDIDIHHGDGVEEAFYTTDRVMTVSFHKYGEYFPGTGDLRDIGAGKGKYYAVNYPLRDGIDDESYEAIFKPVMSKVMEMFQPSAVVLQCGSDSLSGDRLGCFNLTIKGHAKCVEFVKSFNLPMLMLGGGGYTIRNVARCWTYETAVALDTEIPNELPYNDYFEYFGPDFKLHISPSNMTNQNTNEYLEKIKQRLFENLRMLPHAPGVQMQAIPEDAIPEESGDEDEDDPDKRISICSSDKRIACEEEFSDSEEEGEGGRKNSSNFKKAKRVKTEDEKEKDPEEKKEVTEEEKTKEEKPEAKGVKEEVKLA
Sequence of Histone deacetylase 3 (O15379 whole entry): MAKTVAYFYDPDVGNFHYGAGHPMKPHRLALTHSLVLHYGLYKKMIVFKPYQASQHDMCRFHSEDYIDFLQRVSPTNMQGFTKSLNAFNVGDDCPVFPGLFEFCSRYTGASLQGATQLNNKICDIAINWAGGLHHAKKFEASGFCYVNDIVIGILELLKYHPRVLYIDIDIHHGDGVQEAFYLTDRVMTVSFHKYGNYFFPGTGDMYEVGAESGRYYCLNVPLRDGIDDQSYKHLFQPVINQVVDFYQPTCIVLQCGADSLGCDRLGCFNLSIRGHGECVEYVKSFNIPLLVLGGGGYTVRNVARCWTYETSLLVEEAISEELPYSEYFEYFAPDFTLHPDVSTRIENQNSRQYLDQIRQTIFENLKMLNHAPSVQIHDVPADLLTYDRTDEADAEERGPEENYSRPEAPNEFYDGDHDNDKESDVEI
Sequence of Tubulin (Sus scrofa) (P02550 whole entry, looked up): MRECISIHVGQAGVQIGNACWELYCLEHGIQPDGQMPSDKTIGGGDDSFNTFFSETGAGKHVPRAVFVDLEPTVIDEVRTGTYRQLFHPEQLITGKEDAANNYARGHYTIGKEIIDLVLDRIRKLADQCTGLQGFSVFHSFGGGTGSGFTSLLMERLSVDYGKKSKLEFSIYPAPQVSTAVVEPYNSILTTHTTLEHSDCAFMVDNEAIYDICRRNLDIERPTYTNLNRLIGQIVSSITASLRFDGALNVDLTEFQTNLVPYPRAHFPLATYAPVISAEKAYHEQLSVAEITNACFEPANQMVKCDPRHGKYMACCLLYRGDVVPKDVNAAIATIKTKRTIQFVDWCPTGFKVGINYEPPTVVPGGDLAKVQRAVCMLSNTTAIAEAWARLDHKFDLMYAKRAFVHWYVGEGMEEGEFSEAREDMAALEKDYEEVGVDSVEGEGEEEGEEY
Sequence of Tubulin (Sus scrofa) (P02554 whole entry, looked up): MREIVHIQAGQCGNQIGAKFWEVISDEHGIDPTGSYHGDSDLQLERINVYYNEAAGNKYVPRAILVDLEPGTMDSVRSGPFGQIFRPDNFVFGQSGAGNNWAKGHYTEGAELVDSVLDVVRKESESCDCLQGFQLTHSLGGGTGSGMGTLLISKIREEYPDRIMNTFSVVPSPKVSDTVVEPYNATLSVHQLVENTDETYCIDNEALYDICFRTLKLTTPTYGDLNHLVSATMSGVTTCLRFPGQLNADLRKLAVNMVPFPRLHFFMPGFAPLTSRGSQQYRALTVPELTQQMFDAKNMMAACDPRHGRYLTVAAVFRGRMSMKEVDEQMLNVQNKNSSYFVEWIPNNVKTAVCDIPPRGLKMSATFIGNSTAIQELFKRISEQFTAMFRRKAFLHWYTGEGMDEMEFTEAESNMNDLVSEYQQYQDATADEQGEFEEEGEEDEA

| IC50 [1] | IC50 (Histone deacetylase 8) | IC50 (Histone deacetylase 1) | IC50 (HCT-116) | IC50 (Jurkat) | IC50 (A549) | IC50 (B16-F10) | IC50 (Histone deacetylase 3) | inhibition [4] | inhibition (Tubulin (Sus scrofa)) | IC50 (Histone deacetylase 7) | Structure (SMILES) | IC50 [2] | IC50 [3] |
| --- | --- | --- | --- | --- | --- | --- | --- | --- | --- | --- | --- | --- | --- |
| 1150 nM | 8840 nM | 6270 nM | 100 nM | 530 nM | 1930 nM | 3830 nM | 9560 nM | > 50% | 39% | – | COc1cc(C(=O)c2csc(-c3ccc(OCCCC(=O)NO)cc3)n2)cc(OC)c1OC | 920 nM | 1280 nM |
| 1590 nM | 2710 nM | 8490 nM | 100 nM | 20 nM | 750 nM | 1380 nM | 19100 nM | > 50% | 47% | – | COc1cc(C(=O)c2csc(-c3ccc(/C=C/C(=O)NO)cc3)n2)cc(OC)c1OC | 4090 nM | 6140 nM |
| 30200 nM | 800 nM | 14400 nM | 870 nM | 260 nM | 2980 nM | 3950 nM | 3960 nM | – | 67% | 43000 nM | COc1cc(C(=O)c2csc(-c3ccc(NC(=O)/C=C/C(=O)Nc4ccccc4N)cc3)n2)cc(OC)c1OC | – | – |

From ChEMBL document CHEMBL5096187, “Efficient Synthesis and Bioevaluation of Novel Dual Tubulin/Histone Deacetylase 3 Inhibitors as Potential Anticancer Agents” (J Med Chem, 2021)
